# What was measured:
# Format in all cases: functional
# [1] = system: UACC-257; assay: Growth inhibition of human UACC257 cells assessed as growth percentage at 10 uM incubated for 48 hrs by sulforhodamine B assay relative to control; details: UACC-257, 48 h, read-out: Activity
# Method in brief: (§1)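 NCI-60 single-dose screen. Cells were grown in RPMI 1640 with 5% FBS and 2 mM L-glutamine and plated at 5,000–40,000 cells/well. After an overnight preincubation at 37 °C in 5% CO2, compound was added at a final 10 µM from a DMSO stock, with DMSO/PBS controls. After 48 h, cells were TCA-fixed and stained with 0.4% SRB, and absorbance was read at 515 nm. Growth is given as a percentage of untreated control.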
# [2] = system: IGROV-1; assay: Growth inhibition of human IGROV1 cells assessed as growth percentage at 10 uM incubated for 48 hrs by sulforhodamine B assay relative to control; details: IGROV-1, 48 h, read-out: Activity
# Method in brief: (§2)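 NCI-60 one-dose screen. Cells in RPMI 1640 with 5% FBS and 2 mM L-glutamine, seeded at 5,000–40,000 cells/well according to doubling time, and preincubated overnight at 37 °C, 5% CO2. A time-zero plate was TCA-fixed at drug addition. Compound from DMSO stock, final 10 µM, 48 h; DMSO vehicle controls. Fixation with TCA, 10% final (16% for suspension cells). SRB stain, Tris solubilization, A515. Result given as % growth versus untreated cells.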
# [3] = system: MDA-MB-231; assay: Growth inhibition of human MDA-MB-231 cells assessed as growth percentage at 10 uM incubated for 48 hrs by sulforhodamine B assay relative to control; details: MDA-MB-231, 48 h, read-out: Activity; method in brief: as §2
# [4] = system: MDA-MB-435; assay: Growth inhibition of human MDA-MB-435 cells assessed as growth percentage at 10 uM incubated for 48 hrs by sulforhodamine B assay relative to control; details: MDA-MB-435, 48 h, read-out: Activity; method in brief: as §2
# [5] = system: A549; assay: Growth inhibition of human A549/ATCC cells assessed as growth percentage at 10 uM incubated for 48 hrs by sulforhodamine B assay relative to control; details: A549, 48 h, read-out: Activity
# Method in brief: (§3)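 NCI-60 one-dose screen: cells in RPMI 1640 with 5% FBS and 2 mM L-glutamine, plated at 5,000–40,000 cells/well and preincubated 24 h at 37 °C, 5% CO2. Compound is added from a DMSO stock to a final 10 µM and incubated 48 h. Cells are TCA-fixed and stained with sulforhodamine B, read at 515 nm. Output is % growth versus untreated control, with a time-zero plate.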
# [6] = system: SK-MEL-28; assay: Growth inhibition of human SK-MEL-28 cells assessed as growth percentage at 10 uM incubated for 48 hrs by sulforhodamine B assay relative to control; details: SK-MEL-28, 48 h, read-out: Activity; method in brief: as §1
# [7] = system: SK-OV-3; assay: Growth inhibition of human SKOV3 cells assessed as growth percentage at 10 uM incubated for 48 hrs by sulforhodamine B assay relative to control; details: SK-OV-3, 48 h, read-out: Activity; method in brief: as §1
# [8] = system: OVCAR-5; assay: Growth inhibition of human OVCAR5 cells assessed as growth percentage at 10 uM incubated for 48 hrs by sulforhodamine B assay relative to control; details: OVCAR-5, 48 h, read-out: Activity; method in brief: as §1
# [9] = system: LOX IMVI; assay: Growth inhibition of human LOXIMVI cells assessed as growth percentage at 10 uM incubated for 48 hrs by sulforhodamine B assay relative to control; details: read-out: Activity; method in brief: as §2
# [10] = system: MCF7; assay: Growth inhibition of human MCF7 cells assessed as growth percentage at 10 uM incubated for 48 hrs by sulforhodamine B assay relative to control; details: MCF7, 48 h, read-out: Activity; method in brief: as §2
# [11] = system: Hs-578T; assay: Growth inhibition of human Hs 578T cells assessed as growth percentage at 10 uM incubated for 48 hrs by sulforhodamine B assay relative to control; details: read-out: Activity; method in brief: as §2
# [12] = system: KM12; assay: Growth inhibition of human KM12 cells assessed as growth percentage at 10 uM incubated for 48 hrs by sulforhodamine B assay relative to control; details: KM12, 48 h, read-out: Activity; method in brief: as §2
# [13] = system: HOP-92; assay: Growth inhibition of human HOP92 cells assessed as growth percentage at 10 uM incubated for 48 hrs by sulforhodamine B assay relative to control; details: HOP-92, 48 h, read-out: Activity; method in brief: as §2
# [14] = system: CAKI-1; assay: Growth inhibition of human Caki1 cells assessed as growth percentage at 10 uM incubated for 48 hrs by sulforhodamine B assay relative to control; details: CAKI-1, 48 h, read-out: Activity; method in brief: as §3
# [15] = system: M14; assay: Growth inhibition of human M14 cells assessed as growth percentage at 10 uM incubated for 48 hrs by sulforhodamine B assay relative to control; details: M14, 48 h, read-out: Activity; method in brief: as §2
# [16] = system: NCI/ADR-RES; assay: Growth inhibition of human NCI/ADR-RES cells assessed as growth percentage at 10 uM incubated for 48 hrs by sulforhodamine B assay relative to control; details: read-out: Activity; method in brief: as §2
# [17] = system: U-251; assay: Growth inhibition of human U251 cells assessed as growth percentage at 10 uM incubated for 48 hrs by sulforhodamine B assay relative to control; details: U-251, 48 h, read-out: Activity; method in brief: as §1
# [18] = system: EKVX; assay: Growth inhibition of human EKVX cells assessed as growth percentage at 10 uM incubated for 48 hrs by sulforhodamine B assay relative to control; details: read-out: Activity; method in brief: as §3
# [19] = system: PC-3; assay: Growth inhibition of human PC3 cells assessed as growth percentage at 10 uM incubated for 48 hrs by sulforhodamine B assay relative to control; details: PC-3, 48 h, read-out: Activity; method in brief: as §1
# [20] = system: DU-145; assay: Growth inhibition of human DU145 cells assessed as growth percentage at 10 uM incubated for 48 hrs by sulforhodamine B assay relative to control; details: DU-145, 48 h, read-out: Activity; method in brief: as §3
# [21] = system: SNB-75; assay: Growth inhibition of human SNB75 cells assessed as growth percentage at 10 uM incubated for 48 hrs by sulforhodamine B assay relative to control; details: SNB-75, 48 h, read-out: Activity; method in brief: as §1
# [22] = system: MOLT-4; assay: Growth inhibition of human MOLT4 cells assessed as growth percentage at 10 uM incubated for 48 hrs by sulforhodamine B assay relative to control; details: MOLT-4, 48 h, read-out: Activity; method in brief: as §2
# [23] = system: RPMI-8226; assay: Growth inhibition of human RPMI8226 cells assessed as growth percentage at 10 uM incubated for 48 hrs by sulforhodamine B assay relative to control; details: RPMI-8226, 48 h, read-out: Activity; method in brief: as §1
# [24] = system: SNB-19; assay: Growth inhibition of human SNB19 cells assessed as growth percentage at 10 uM incubated for 48 hrs by sulforhodamine B assay relative to control; details: SNB-19, 48 h, read-out: Activity; method in brief: as §1
# [25] = system: COLO 205; assay: Growth inhibition of human COLO205 cells assessed as growth percentage at 10 uM incubated for 48 hrs by sulforhodamine B assay relative to control; details: COLO 205, 48 h, read-out: Activity; method in brief: as §3
# [26] = system: T47D; assay: Growth inhibition of human T47D cells assessed as growth percentage at 10 uM incubated for 48 hrs by sulforhodamine B assay relative to control; details: read-out: Activity; method in brief: as §1
# [27] = system: SR; assay: Growth inhibition of human SR cells assessed as growth percentage at 10 uM incubated for 48 hrs by sulforhodamine B assay relative to control; details: read-out: Activity; method in brief: as §1
SMILES,growth at 10 µM [1],growth at 10 µM [2],growth at 10 µM [3],growth at 10 µM [4],growth at 10 µM [5],growth at 10 µM [6],growth at 10 µM [7],growth at 10 µM [8],growth at 10 µM [9],growth at 10 µM [10],growth at 10 µM [11],growth at 10 µM [12],growth at 10 µM [13],growth at 10 µM [14],growth at 10 µM [15],growth at 10 µM [16],growth at 10 µM [17],growth at 10 µM [18],growth at 10 µM [19],growth at 10 µM [20],also measured
COCCOC(=O)C1=C(C)NC(=O)NC1c1ccc2c(c1)OCO2 (racemic),103%,103%,98.8%,101%,101%,112%,98.8%,101%,98.6%,96.8%,103%,102%,112%,90.4%,104%,104%,98.3%,99.1%,98.8%,108%,growth at 10 µM [21]: 89.6%; growth at 10 µM [22]: 101%; growth at 10 µM [23]: 101%; growth at 10 µM [24]: 95.6%; growth at 10 µM [25]: 102%; growth at 10 µM [26]: 98.4%; growth at 10 µM [27]: 105%
CC(=O)N1C(=S)NC(C)=C(C(=O)OCc2ccccc2)C1c1ccc2c(c1)OCO2 (racemic),77.7%,98%,84.5%,60.1%,95.6%,102%,79.2%,107%,74.1%,92.1%,76.8%,71.1%,73.3%,92.4%,54%,95.3%,58.2%,96.8%,81.3%,95%,growth at 10 µM [21]: 80.4%; growth at 10 µM [22]: 58.7%; growth at 10 µM [23]: 54.8%; growth at 10 µM [24]: 87.8%; growth at 10 µM [25]: 91.8%; growth at 10 µM [26]: 58.1%
CC1=C(C(=O)OCC(C)C)C(c2ccc3c(c2)OCO3)NC(=S)N1 (racemic),95.6%,97.9%,118%,103%,99%,119%,106%,105%,96.3%,98.6%,101%,99.1%,103%,86.6%,120%,96.7%,97.4%,104%,84.4%,109%,growth at 10 µM [21]: 94.1%; growth at 10 µM [22]: 89.1%; growth at 10 µM [23]: 84%; growth at 10 µM [24]: 103%; growth at 10 µM [25]: 123%; growth at 10 µM [26]: 81.9%; growth at 10 µM [27]: 104%

# Reference: ChEMBL document CHEMBL4406880, “Design, synthesis, and bioactivity of dihydropyrimidine derivatives as kinesin spindle protein inhibitors” (Bioorg Med Chem, 2019)
